pKi: −log10 of the molar value.

This experiment deals with T1, Gonadotropin-releasing hormone receptor (Rattus norvegicus, UniProt P30969).
T1 sequence (P30969 whole entry): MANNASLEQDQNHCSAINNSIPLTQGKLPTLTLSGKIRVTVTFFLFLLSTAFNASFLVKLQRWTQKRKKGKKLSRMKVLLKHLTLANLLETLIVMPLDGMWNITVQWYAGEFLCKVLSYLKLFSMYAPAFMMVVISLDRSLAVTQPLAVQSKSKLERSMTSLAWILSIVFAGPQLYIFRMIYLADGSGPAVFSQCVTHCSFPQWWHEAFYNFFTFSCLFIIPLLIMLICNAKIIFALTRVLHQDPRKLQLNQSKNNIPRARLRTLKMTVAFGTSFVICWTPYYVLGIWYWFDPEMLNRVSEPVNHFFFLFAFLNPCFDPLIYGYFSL
As to the kind of experiment: Competitive radioligand binding assay for rat Gonadotropin-releasing hormone receptor cells stably transfected in human HEK293. A digest of the protocol: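 Membranes from HEK-293 cells stably expressing rat GnRH receptor (5% sucrose homogenate; nuclei removed at 3000g, membranes pelleted at 20000g, 4 °C), 7 µg protein in 10 mM Hepes pH 7.5, 150 mM NaCl, 0.1% BSA. Competitor at varying concentrations vs des-Gly10-[125I-Tyr5,DAla6,NMeLeu7,Pro9-NHEt]GnRH (~100 000 cpm), 90 min; PEI-coated GF/C filtration, PBS wash, γ counting. Ki by nonlinear least-squares fit; ≥3 independent experiments, mean ± SEM.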
`CC(=O)N[C@@H]1CCC(=O)NCC[C@H](C(=O)N[C@@H](CO)C(=O)N[C@@H](Cc2ccc(O)cc2)C(=O)N[C@H](Cc2ccc3ccccc3c2)C(=O)N[C@@H](CC(C)C)C(=O)N[C@@H](CCCN=C(N)N)C(=O)N2CCC[C@H]2C(=O)N[C@H](C)C(N)=O)NC(=O)[C@@H](Cc2ccc(Cl)cc2)NC1=O` had a pKi of 9.51.

As for `CC(=O)N[C@@H]1CC(=O)NCC(=O)NCC[C@H](C(=O)N[C@@H](CO)C(=O)N[C@@H](Cc2ccc(O)cc2)C(=O)N[C@H](Cc2ccc3ccccc3c2)C(=O)N[C@@H](CC(C)C)C(=O)N[C@@H](CCCN=C(N)N)C(=O)N2CCC[C@H]2C(=O)N[C@H](C)C(N)=O)NC(=O)[C@@H](Cc2ccc(Cl)cc2)NC1=O`, the pKi was 9.15. The value for `CC(=O)N[C@@H]1CC(=O)NCCCC[C@H](C(=O)N[C@@H](CO)C(=O)N[C@@H](Cc2ccc(O)cc2)C(=O)N[C@H](Cc2ccc3ccccc3c2)C(=O)N[C@@H](CC(C)C)C(=O)N[C@@H](CCCN=C(N)N)C(=O)N2CCC[C@H]2C(=O)N[C@H](C)C(N)=O)NC(=O)[C@@H](Cc2ccc(Cl)cc2)NC1=O` was 9.09; that for `CC(=O)N[C@@H]1CC(=O)NCCC(=O)NC[C@H](C(=O)N[C@@H](CO)C(=O)N[C@@H](Cc2ccc(O)cc2)C(=O)N[C@H](Cc2ccc3ccccc3c2)C(=O)N[C@@H](CC(C)C)C(=O)N[C@@H](CCCN=C(N)N)C(=O)N2CCC[C@H]2C(=O)N[C@H](C)C(N)=O)NC(=O)[C@@H](Cc2ccc(Cl)cc2)NC1=O` was 9.46.

On to `CC(=O)N[C@@H]1CC(=O)N[C@H](C)C(=O)NCCC[C@H](C(=O)N[C@@H](CO)C(=O)N[C@@H](Cc2ccc(O)cc2)C(=O)N[C@H](Cc2ccc3ccccc3c2)C(=O)N[C@@H](CC(C)C)C(=O)N[C@@H](CCCN=C(N)N)C(=O)N2CCC[C@H]2C(=O)N[C@H](C)C(N)=O)NC(=O)[C@@H](Cc2ccc(Cl)cc2)NC1=O`, for which the pKi was 8.62. The value for `CC(=O)N[C@@H]1CCC(=O)NCC(=O)NCCCC[C@H](C(=O)N[C@@H](CO)C(=O)N[C@@H](Cc2ccc(O)cc2)C(=O)N[C@H](Cc2ccc3ccccc3c2)C(=O)N[C@@H](CC(C)C)C(=O)N[C@@H](CCCN=C(N)N)C(=O)N2CCC[C@H]2C(=O)N[C@H](C)C(N)=O)NC(=O)[C@@H](Cc2ccc(Cl)cc2)NC1=O` was 8.82. The value for `CC(=O)N[C@@H]1CCC(=O)NCCCC[C@H](C(=O)N[C@H]2CC(=O)NC[C@@H](C(N)=O)NC(=O)[C@@H]3CCCN3C(=O)[C@@H]3CCCCNC(=O)CC[C@H](NC2=O)C(=O)N[C@H](Cc2ccc4ccccc4c2)C(=O)N[C@@H](CC(C)C)C(=O)N3)NC(=O)[C@@H](Cc2ccc(Cl)cc2)NC1=O` was 8.34.

`CC(=O)N[C@@H]1CCC(=O)NCC(=O)NCC[C@H](C(=O)N[C@@H](CO)C(=O)N[C@@H](Cc2ccc(O)cc2)C(=O)N[C@H](Cc2ccc3ccccc3c2)C(=O)N[C@@H](CC(C)C)C(=O)N[C@@H](CCCN=C(N)N)C(=O)N2CCC[C@H]2C(=O)N[C@H](C)C(N)=O)NC(=O)[C@@H](Cc2ccc(Cl)cc2)NC1=O`: the pKi is 7.69. The same measure for `CC(=O)N[C@@H]1CC(=O)N[C@@H](C)C(=O)NCCC[C@H](C(=O)N[C@@H](CO)C(=O)N[C@@H](Cc2ccc(O)cc2)C(=O)N[C@H](Cc2ccc3ccccc3c2)C(=O)N[C@@H](CC(C)C)C(=O)N[C@@H](CCCN=C(N)N)C(=O)N2CCC[C@H]2C(=O)N[C@H](C)C(N)=O)NC(=O)[C@@H](Cc2ccc(Cl)cc2)NC1=O`: 8.48; for `CC(=O)N[C@@H]1CC(=O)NCCC(=O)NCCC[C@H](C(=O)N[C@@H](CO)C(=O)N[C@@H](Cc2ccc(O)cc2)C(=O)N[C@H](Cc2ccc3ccccc3c2)C(=O)N[C@@H](CC(C)C)C(=O)N[C@@H](CCCN=C(N)N)C(=O)N2CCC[C@H]2C(=O)N[C@H](C)C(N)=O)NC(=O)[C@@H](Cc2ccc(Cl)cc2)NC1=O`: 9.77; for `CC(=O)N[C@@H]1CC(=O)N[C@@H](C)C(=O)NCC[C@H](C(=O)N[C@@H](CO)C(=O)N[C@@H](Cc2ccc(O)cc2)C(=O)N[C@H](Cc2ccc3ccccc3c2)C(=O)N[C@@H](CC(C)C)C(=O)N[C@@H](CCCN=C(N)N)C(=O)N2CCC[C@H]2C(=O)N[C@H](C)C(N)=O)NC(=O)[C@@H](Cc2ccc(Cl)cc2)NC1=O`: 8.74. The same measure for `CC(=O)N[C@@H]1CC(=O)NCCCC[C@H](C(=O)N[C@H]2CC(=O)NC[C@@H](C(N)=O)NC(=O)[C@@H]3CCCN3C(=O)[C@H](CCCN=C(N)N)NC(=O)[C@H](CC(C)C)NC(=O)[C@@H](Cc3ccc4ccccc4c3)NC(=O)[C@H](Cc3ccc(O)cc3)NC2=O)NC(=O)[C@@H](Cc2ccc(Cl)cc2)NC1=O`: 8.92; for `CC(=O)N[C@H]1CC(=O)NC[C@@H](C(=O)N[C@@H](CO)C(=O)N[C@@H](Cc2ccc(O)cc2)C(=O)N[C@H](Cc2ccc3ccccc3c2)C(=O)N[C@@H](CC(C)C)C(=O)N[C@@H](CCCN=C(N)N)C(=O)N2CCC[C@H]2C(=O)N[C@H](C)C(N)=O)NC(=O)[C@@H](Cc2ccc(Cl)cc2)NC1=O`: 7.51; for `CC(=O)N[C@@H]1CCC(=O)NCCCC[C@H](C(=O)N[C@@H](CO)C(=O)N[C@@H](Cc2ccc(O)cc2)C(=O)N[C@H](Cc2ccc3ccccc3c2)C(=O)N[C@@H](CC(C)C)C(=O)N[C@@H](CCCN=C(N)N)C(=O)N2CCC[C@H]2C(=O)N[C@H](C)C(N)=O)NC(=O)[C@@H](Cc2ccc(Cl)cc2)NC1=O`: 9.33. The same measure for `CC(=O)N[C@@H]1CNC(=O)C[C@H](C(=O)N[C@@H](CO)C(=O)N[C@@H](Cc2ccc(O)cc2)C(=O)N[C@H](Cc2ccc3ccccc3c2)C(=O)N[C@@H](CC(C)C)C(=O)N[C@@H](CCCN=C(N)N)C(=O)N2CCC[C@H]2C(=O)N[C@H](C)C(N)=O)NC(=O)[C@@H](Cc2ccc(Cl)cc2)NC1=O`: 8.77. `CC(=O)N[C@@H]1CC(=O)NCCC(=O)NCC[C@H](C(=O)N[C@@H](CO)C(=O)N[C@@H](Cc2ccc(O)cc2)C(=O)N[C@H](Cc2ccc3ccccc3c2)C(=O)N[C@@H](CC(C)C)C(=O)N[C@@H](CCCN=C(N)N)C(=O)N2CCC[C@H]2C(=O)N[C@H](C)C(N)=O)NC(=O)[C@@H](Cc2ccc(Cl)cc2)NC1=O` had a pKi of 9.49. The value for `CC(=O)N[C@@H]1CCC(=O)NCC(=O)NCCC[C@H](C(=O)N[C@@H](CO)C(=O)N[C@@H](Cc2ccc(O)cc2)C(=O)N[C@H](Cc2ccc3ccccc3c2)C(=O)N[C@@H](CC(C)C)C(=O)N[C@@H](CCCN=C(N)N)C(=O)N2CCC[C@H]2C(=O)N[C@H](C)C(N)=O)NC(=O)[C@@H](Cc2ccc(Cl)cc2)NC1=O` was 8.38; that for `CC(=O)N[C@@H]1CCC(=O)NCCC(=O)NCCCC[C@H](C(=O)N[C@@H](CO)C(=O)N[C@@H](Cc2ccc(O)cc2)C(=O)N[C@H](Cc2ccc3ccccc3c2)C(=O)N[C@@H](CC(C)C)C(=O)N[C@@H](CCCN=C(N)N)C(=O)N2CCC[C@H]2C(=O)N[C@H](C)C(N)=O)NC(=O)[C@@H](Cc2ccc(Cl)cc2)NC1=O` was 8.66. On to `CC(=O)N[C@@H]1CC(=O)N[C@H](C)C(=O)NCC[C@H](C(=O)N[C@@H](CO)C(=O)N[C@@H](Cc2ccc(O)cc2)C(=O)N[C@H](Cc2ccc3ccccc3c2)C(=O)N[C@@H](CC(C)C)C(=O)N[C@@H](CCCN=C(N)N)C(=O)N2CCC[C@H]2C(=O)N[C@H](C)C(N)=O)NC(=O)[C@@H](Cc2ccc(Cl)cc2)NC1=O`, for which the pKi was 9.24. `CC(=O)N[C@@H]1CC(=O)N[C@@H](C)C(=O)NCCC[C@H](C(=O)N[C@@H](CO)C(=O)N[C@@H](Cc2ccc(O)cc2)C(=O)N[C@H](CCCN=C(N)N)C(=O)N[C@@H](CC(C)C)C(=O)N[C@@H](CCCN=C(N)N)C(=O)N2CCC[C@H]2C(=O)N[C@H](C)C(N)=O)NC(=O)[C@@H](Cc2ccc(Cl)cc2)NC1=O` showed a pKi of 6.46. The compound `CC(=O)N[C@@H]1CC(=O)NCC(=O)NCCC[C@H](C(=O)N[C@@H](CO)C(=O)N[C@@H](Cc2ccc(O)cc2)C(=O)N[C@H](Cc2ccc3ccccc3c2)C(=O)N[C@@H](CC(C)C)C(=O)N[C@@H](CCCN=C(N)N)C(=O)N2CCC[C@H]2C(=O)N[C@H](C)C(N)=O)NC(=O)[C@@H](Cc2ccc(Cl)cc2)NC1=O` had a pKi of 9.47. The value for `CC(=O)N[C@@H]1CC(=O)NCCC[C@H](C(=O)N[C@@H](CO)C(=O)N[C@@H](Cc2ccc(O)cc2)C(=O)N[C@H](Cc2ccc3ccccc3c2)C(=O)N[C@@H](CC(C)C)C(=O)N[C@@H](CCCN=C(N)N)C(=O)N2CCC[C@H]2C(=O)N[C@H](C)C(N)=O)NC(=O)[C@@H](Cc2ccc(Cl)cc2)NC1=O` was 8.80; that for `CC(=O)N[C@@H]1CCC(=O)NCCC[C@H](C(=O)N[C@@H](CO)C(=O)N[C@@H](Cc2ccc(O)cc2)C(=O)N[C@H](Cc2ccc3ccccc3c2)C(=O)N[C@@H](CC(C)C)C(=O)N[C@@H](CCCN=C(N)N)C(=O)N2CCC[C@H]2C(=O)N[C@H](C)C(N)=O)NC(=O)[C@@H](Cc2ccc(Cl)cc2)NC1=O` was 8.28; that for `CC(=O)N[C@@H]1CC(=O)NCC(=O)NCCCC[C@H](C(=O)N[C@@H](CO)C(=O)N[C@@H](Cc2ccc(O)cc2)C(=O)N[C@H](Cc2ccc3ccccc3c2)C(=O)N[C@@H](CC(C)C)C(=O)N[C@@H](CCCN=C(N)N)C(=O)N2CCC[C@H]2C(=O)N[C@H](C)C(N)=O)NC(=O)[C@@H](Cc2ccc(Cl)cc2)NC1=O` was 9.85. The same measure for `CC(=O)N[C@@H]1CC(=O)NCCCC(=O)NC[C@H](C(=O)N[C@@H](CO)C(=O)N[C@@H](Cc2ccc(O)cc2)C(=O)N[C@H](Cc2ccc3ccccc3c2)C(=O)N[C@@H](CC(C)C)C(=O)N[C@@H](CCCN=C(N)N)C(=O)N2CCC[C@H]2C(=O)N[C@H](C)C(N)=O)NC(=O)[C@@H](Cc2ccc(Cl)cc2)NC1=O`: 9.74.

The values are drawn from ChEMBL document CHEMBL1132958, “Design of monocyclic (1-3) and dicyclic (1-3/4-10) gonadotropin releasing hormone (GnRH) antagonists” (J Med Chem, 2000).
